Reference: ChEMBL document CHEMBL1125291, “New 8-(trifluoromethyl)-substituted quinolones. The benefits of the 8-fluoro group with reduced phototoxic risk” (1992)
Values after ≈ are worked out from the molar mass of the structure shown. Values joined by “and” are separate entries in the source; they are usually repeats but may differ in a detail not shown here. Equal values may be shown once.

Legend:
[1] = Number of mice which show positive phototoxic reaction in 5 mice at subcutaneous dose; format: functional, Mus musculus
How it was run: (§1)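 Depilated female CD-1 mice got a single oral (gavage) or subcutaneous dose, then UVA (320–400 nm) exposure for 3 h starting 1 h post-dose. This was repeated for up to 4 consecutive days. Initial doses were 30, 100 and 300 mg/kg. PTD50 was derived by probit. First day of positive reaction and no-effect dose were taken from the raw data.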

Pseudomonas aeruginosa [2] = experiment: In vivo efficacy (orally) against Pseudomonas aeruginosa in mouse protection test; format: functional; settings: for ED50: Pseudomonas aeruginosa, po, read-out: PD50
How it was run: (§2)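 Acute lethal systemic infections in female Charles River CD-1 mice. A single dose was given at challenge, orally by gavage or by subcutaneous injection. PD50 (median protective dose, mg/kg) was determined.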

Pseudomonas aeruginosa [3] = experiment: Minimum inhibitory concentration (MIC) against gram negative bacteria Pseudomonas aeruginosa UI-18.; format: functional
How it was run: (§3)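 MICs were determined by standard broth microtitration against 11 Gram-positive and Gram-negative organisms, in µg/mL. Values come from duplicate or triplicate experiments and are accurate to ±50%.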

Mus musculus [4] = experiment: Dose required to induce phototoxic reaction in 50% of mice by […] reactions at different dosage forms after sc administration; format: functional
How it was run: (§4)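 Phototoxic skin reaction test in depilated female CD-1 mice. A single oral dose (gavage) or subcutaneous dose was given, followed 1 h later by 3 h of UVA exposure (320–400 nm). The regimen was repeated for up to 4 consecutive days, with initial doses of 30, 100 and 300 mg/kg. PTD50 was derived by the probit method. The first day of positive reaction and the no-effect dose were taken from the raw data.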

[5] = Number of mice which show positive phototoxic reaction in 5 mice at peroral dose; format: functional, Mus musculus; how it was run: as §1
Escherichia coli [6] = experiment: Minimum inhibitory concentration (MIC) against gram negative bacteria Escherichia coli Vogel.; format: functional; how it was run: as §3
Mus musculus [7] = experiment: (§5) Maximum tolerance dose was measured for phototoxic skin reaction by sc administration; format: functional; how it was run: as §1
Streptococcus pyogenes [8] = experiment: In vivo efficacy (orally) against Streptococcus pyogenes C-203 in mouse protection test; format: functional; settings: for ED50: Streptococcus pyogenes, po, read-out: PD50; how it was run: as §2
Escherichia coli [9] = experiment: Minimum inhibitory concentration (MIC) against gram negative bacteria Escherichia coli H-560.; format: functional; how it was run: as §3
Staphylococcus aureus [10] = experiment: Minimum inhibitory concentration (MIC) against gram positive bacteria Staphylococcus aureus H-228.; format: functional; how it was run: as §3
Enterococcus faecalis = experiment: Minimum inhibitory concentration (MIC) against gram positive bacteria Streptococcus faecalis MGH-2.; format: functional; how it was run: as §3
Streptococcus pneumoniae [11] = experiment: In vivo efficacy (s.c.) against Streptococcus pneumoniae SV-1 in mouse protection test; format: functional; settings: for ED50: Streptococcus pneumoniae, sc, read-out: PD50; how it was run: as §2
Mus musculus [12] = species on record: Mus musculus; experiment: Dose required to induce phototoxic reaction in 50% of mice by probit method at different dosage forms.; format: functional
Mus musculus [13] = species on record: Mus musculus; experiment: Dose which has no effect to induce phototoxic reaction in 50% of mice by probit method.; format: functional
Mus musculus [14] = experiment: Compound's dose which has no effect to induce phototoxic reaction in 50% of mice by […] reactions after sc administration; format: functional; how it was run: as §4
Escherichia coli [15] = experiment: In vivo efficacy in mouse protection test in Escherichia coli Vogel dose administered orally by gavage.; format: functional; settings: for ED50: Escherichia coli, po, read-out: PD50; how it was run: as §2
Mus musculus [16] = experiment: Days of the first positive reaction in […] mice after sc administration; format: functional; how it was run: as §4
Streptococcus pyogenes [17] = experiment: Minimum inhibitory concentration (MIC) against gram positive bacteria Streptococcus pyogenes C-203.; format: functional; how it was run: as §3
[18] = Minimum inhibitory concentration (MIC) against gram negative bacteria Prot. rettgeri M-1771.; format: functional, Providencia rettgeri; how it was run: as §3
Streptococcus pyogenes [19] = experiment: In vivo efficacy (s.c.) against Streptococcus pyogenes C-203 in mouse protection test; format: functional; settings: for ED50: Streptococcus pyogenes, sc, read-out: PD50; how it was run: as §2
Streptococcus pneumoniae [20] = experiment: Minimum inhibitory concentration (MIC) against gram positive bacteria Streptococcus pneumoniae SV-1.; format: functional; how it was run: as §3
Mus musculus [21] = experiment: as §5; format: functional; how it was run: as §1; remark: listed apart in the source
Klebsiella pneumoniae = experiment: Minimum inhibitory concentration (MIC) against gram negative bacteria Klebsiella pneumoniae MGH-2.; format: functional; how it was run: as §3
Streptococcus pneumoniae [22] = experiment: In vivo efficacy (orally) against Streptococcus pneumoniae SV-1 in mouse protection test; format: functional; settings: for ED50: Streptococcus pneumoniae, po, read-out: PD50; how it was run: as §2
Staphylococcus aureus [23] = experiment: Minimum inhibitory concentration (MIC) against gram positive bacteria Staphylococcus aureus UC-76.; format: functional; how it was run: as §3
Escherichia coli [24] = experiment: In vivo efficacy in mouse protection test in Escherichia coli Vogel administered by subcutaneous injection.; format: functional; settings: for ED50: Escherichia coli, sc, read-out: PD50; how it was run: as §2
Mus musculus [25] = experiment: Maximum tolerance dose was measured for phototoxic skin reaction by po administration; format: functional
Pseudomonas aeruginosa [26] = experiment: In vivo efficacy (s.c.) against Pseudomonas aeruginosa in mouse protection test; format: functional; settings: for ED50: Pseudomonas aeruginosa, sc, read-out: PD50; how it was run: as §2
Mus musculus [27] = species on record: Mus musculus; experiment: Number of mice which show positive phototoxic reaction.; format: functional; how it was run: as §4
Mus musculus [28] = species on record: Mus musculus; experiment: Days of the first positive reaction in […] mice.; format: functional; how it was run: as §4
Enterobacter cloacae = experiment: Minimum inhibitory concentration (MIC) against gram negative bacteria Enterobacter cloacae MA-2646.; format: functional
[29] = Pseudomonas aeruginosa, read-out: MIC
[30] = Escherichia coli, read-out: MIC
[31] = Staphylococcus aureus, read-out: MIC
[32] = Enterococcus faecalis, read-out: MIC
[33] = Streptococcus pyogenes, read-out: MIC
[34] = Providencia rettgeri, read-out: MIC
[35] = Streptococcus pneumoniae, read-out: MIC
[36] = Klebsiella pneumoniae, read-out: MIC

O=C(O)c1cn(C2CC2)c2cc(N3CCNCC3)c(F)cc2c1=O [CIPROFLOXACIN]
No. of pos rxns [1]: 5 | PD50 (Pseudomonas aeruginosa [2]): 25 mg/kg | ED50 (Pseudomonas aeruginosa [2]): 25 mg/kg | MIC (Pseudomonas aeruginosa [3]): 0.2 µg/mL (≈ 0.604 µM) | MIC (Pseudomonas aeruginosa [3]; [29]): 0.2 µg/mL (≈ 0.604 µM) | PTD50 (Mus musculus [4]): 172 mg/kg | No. of pos rxns [5]: 0 | MIC (Escherichia coli [6]): 0.025 µg/mL (≈ 0.0754 µM) | MIC (Escherichia coli [6]; [30]): 0.025 µg/mL (≈ 0.0754 µM) | MTD (Mus musculus [7]): 100 mg/kg | PD50 (Streptococcus pyogenes [8]): 180 mg/kg | ED50 (Streptococcus pyogenes [8]): 180 mg/kg | MIC (Escherichia coli [9]): 0.025 µg/mL (≈ 0.0754 µM) | MIC (Escherichia coli [9]; [30]): 0.025 µg/mL (≈ 0.0754 µM) | MIC (Staphylococcus aureus [10]): 1.6 µg/mL (≈ 4.83 µM) | MIC (Staphylococcus aureus [10]; [31]): 1.6 µg/mL (≈ 4.83 µM) | MIC (Enterococcus faecalis): 1.6 µg/mL (≈ 4.83 µM) | MIC (Enterococcus faecalis; [32]): 1.6 µg/mL (≈ 4.83 µM) | PD50 (Streptococcus pneumoniae [11]): 29 mg/kg | ED50 (Streptococcus pneumoniae [11]): 29 mg/kg | PTD50 (Mus musculus [12]): >300 mg kg-1 and 172 | No effect dose (Mus musculus [13]): 300 mg kg-1 and 100 | No effect dose (Mus musculus [14]): 100 mg/kg | PD50 (Escherichia coli [15]): 1.2 mg/kg | ED50 (Escherichia coli [15]): 1.2 mg/kg | Day of first positve reaction (Mus musculus [16]): 2 | MIC (Streptococcus pyogenes [17]): 0.4 µg/mL (≈ 1.21 µM) | MIC (Streptococcus pyogenes [17]; [33]): 0.4 µg/mL (≈ 1.21 µM) | MIC [18]: 0.1 µg/mL (≈ 0.302 µM) | MIC [18, 34]: 0.1 µg/mL (≈ 0.302 µM) | PD50 (Streptococcus pyogenes [19]): 19 mg/kg | ED50 (Streptococcus pyogenes [19]): 19 mg/kg | MIC (Streptococcus pneumoniae [20]): 0.8 µg/mL (≈ 2.41 µM) | MIC (Streptococcus pneumoniae [20]; [35]): 0.8 µg/mL (≈ 2.41 µM) | MTD (Mus musculus [21]): 100 mg/kg | MIC (Klebsiella pneumoniae): 0.05 µg/mL (≈ 0.151 µM) | MIC (Klebsiella pneumoniae; [36]): 0.05 µg/mL (≈ 0.151 µM) | PD50 (Streptococcus pneumoniae [22]): 260 mg/kg | ED50 (Streptococcus pneumoniae [22]): 260 mg/kg | MIC (Staphylococcus aureus [23]): 0.1 µg/mL (≈ 0.302 µM) | MIC (Staphylococcus aureus [23]; [31]): 0.1 µg/mL (≈ 0.302 µM) | PD50 (Escherichia coli [24]): 0.25 mg/kg | ED50 (Escherichia coli [24]): 0.25 mg/kg | MTD (Mus musculus [25]): 300 mg/kg | PD50 (Pseudomonas aeruginosa [26]): 5 mg/kg | ED50 (Pseudomonas aeruginosa [26]): 5 mg/kg

NC1CCCN(c2c(F)cc3c(=O)c(C(=O)O)cn(C4CC4)c3c2F)C1 (stereo unspecified)
No. of pos rxns (Mus musculus [27]): 0 | MIC (Pseudomonas aeruginosa [3]; [29]): 0.2 µg/mL (≈ 0.55 µM) | MIC (Escherichia coli [6]; [30]): 0.2 µg/mL (≈ 0.55 µM) | Day of first positve reaction (Mus musculus [28]): 0 | ED50 (Streptococcus pyogenes [8]): 32 mg/kg | MIC (Escherichia coli [9]; [30]): 0.2 µg/mL (≈ 0.55 µM) | MIC (Staphylococcus aureus [10]; [31]): 0.1 µg/mL (≈ 0.275 µM) | MIC (Enterococcus faecalis; [32]): 0.1 µg/mL (≈ 0.275 µM) | PTD50 (Mus musculus [12]): >100 mg/kg | No effect dose (Mus musculus [13]): 100 mg/kg | ED50 (Escherichia coli [15]): 4.7 mg/kg | MIC (Streptococcus pyogenes [17]; [33]): 0.1 µg/mL (≈ 0.275 µM) | MIC [18, 34]: 0.2 µg/mL (≈ 0.55 µM) | MIC (Enterobacter cloacae): 0.2 µg/mL (≈ 0.55 µM) | ED50 (Streptococcus pyogenes [19]): 3.4 mg/kg | MIC (Streptococcus pneumoniae [20]; [35]): 0.1 µg/mL (≈ 0.275 µM) | MIC (Klebsiella pneumoniae; [36]): 0.2 µg/mL (≈ 0.55 µM) | MIC (Staphylococcus aureus [23]; [31]): 0.025 µg/mL (≈ 0.0688 µM) | ED50 (Escherichia coli [24]): 1.4 mg/kg | MTD (Mus musculus [25]): 100 mg/kg

CCn1cc(C(=O)O)c(=O)c2cc(F)c(N3CCNCC3)cc21 [NORFLOXACIN]
No. of pos rxns [1]: 5 | ED50 (Pseudomonas aeruginosa [2]): 76 mg/kg | MIC (Pseudomonas aeruginosa [3]; [29]): 0.2 µg/mL (≈ 0.626 µM) | No. of pos rxns [5]: 0 | MIC (Escherichia coli [6]; [30]): 0.025 µg/mL (≈ 0.0783 µM) | MTD (Mus musculus [7]): 300 mg/kg | ED50 (Streptococcus pyogenes [8]): > 100 mg/kg | MIC (Escherichia coli [9]; [30]): 0.1 µg/mL (≈ 0.313 µM) | MIC (Staphylococcus aureus [10]; [31]): 0.8 µg/mL (≈ 2.51 µM) | MIC (Enterococcus faecalis; [32]): 1.6 µg/mL (≈ 5.01 µM) | ED50 (Streptococcus pneumoniae [11]): 150 mg/kg | PTD50 (Mus musculus [12]): >300 mg/kg and 172 mg/kg | No effect dose (Mus musculus [13]): 300 mg/kg and 100 mg/kg | ED50 (Escherichia coli [15]): 4 mg/kg | MIC (Streptococcus pyogenes [17]; [33]): 0.8 µg/mL (≈ 2.51 µM) | MIC [18, 34]: 0.025 µg/mL (≈ 0.0783 µM) | MIC (Enterobacter cloacae): 0.1 µg/mL (≈ 0.313 µM) | ED50 (Streptococcus pyogenes [19]): 45 mg/kg | MIC (Streptococcus pneumoniae [20]; [35]): 1.6 µg/mL (≈ 5.01 µM) | MIC (Klebsiella pneumoniae; [36]): 0.05 µg/mL (≈ 0.157 µM) | ED50 (Streptococcus pneumoniae [22]): > 100 mg/kg | MIC (Staphylococcus aureus [23]; [31]): 0.05 µg/mL (≈ 0.157 µM) | ED50 (Escherichia coli [24]): 0.6 mg/kg | MTD (Mus musculus [25]): 300 mg/kg | ED50 (Pseudomonas aeruginosa [26]): 11 mg/kg
